In paper PMC6606825 (Journal of Ginseng Research, 2018):
Marks after values point to notes of the source that are not given here.

Experiment: Pharmacokinetics of CK and its metabolite 20
Assay type: in vivo, healthy Chinese volunteers
In short: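 Healthy adults given one oral tablet dose fasting (overnight, or 10 h in a crossover food-effect arm); 30 subjects from the 100/200/400 mg groups were pooled with 24 from 200 mg fasting periods. Plasma was stored at −70°C, extracted with MTBE plus internal standards and assayed by LC-MS/MS. Cmax was observed and AUClast calculated by linear trapezoid, each divided by dose. The metabolite/parent ratio was also calculated. Genotyping used Sequenom MassARRAY, and log-transformed values were compared by one-way ANOVA.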

[1] = ABCG2 rs3114018 AA (first line), mean (SD)
[2] = ABCG2 rs3114018 AA (third line), mean (SD)

CK Cmax/D (ABCG2 rs2725248 CC, mean (SD)): 4.46 (1.08) | CK AUClast/D [1]: 25.71 (14.88) | CK Cmax/D [1]: 3.40 (1.60) | CK AUClast/D [2]: 26.43 (22.97) | CK Cmax/D [2]: 3.36 (2.54) | CK AUClast/D (ABCG2 rs3114018 CA, mean (SD)): 30.74 (15.11) | CK Cmax/D (ABCG2 rs3114018 CA, mean (SD)): 4.02 (2.12) | CK AUClast/D (ABCG2 rs6857600 CC, mean (SD)): 29.60 (19.18) | CK Cmax/D (ABCG2 rs6857600 CC, mean (SD)): 3.72 (2.28) | CK AUClast/D (ABCG2 rs6857600 TC, mean (SD)): 26.00 (7.52) | CK Cmax/D (ABCG2 rs6857600 TC, mean (SD)): 3.79 (1.18) | CK AUClast/D (ABCG2 rs6857600 TT, mean (SD)): 16.47 (5.68) | CK Cmax/D (ABCG2 rs6857600 TT, mean (SD)): 2.37 (0.75) | CK AUClast/D (ABCG2 rs12505410 GG, mean (SD)): 36.50 (20.67) | CK Cmax/D (ABCG2 rs12505410 GG, mean (SD)): 3.96 (1.91) | CK AUClast/D (ABCG2 rs12505410 GT, mean (SD)): 33.35 (21.92) | CK Cmax/D (ABCG2 rs12505410 GT, mean (SD)): 4.39 (2.76) | CK AUClast/D (ABCG2 rs12505410 TT, mean (SD)): 22.29 (7.69) | CK Cmax/D (ABCG2 rs12505410 TT, mean (SD)): 3.00 (1.05) | CK AUClast/D (ABCG2 rs17731799 GG, mean (SD)): 25.71 (14.88) | CK Cmax/D (ABCG2 rs17731799 GG, mean (SD)): 3.40 (1.60) | CK AUClast/D (ABCG2 rs17731799 GT, mean (SD)): 32.10 (14.45) | CK Cmax/D (ABCG2 rs17731799 GT, mean (SD)): 4.13 (1.88) | CK AUClast/D (ABCG2 rs17731799 TT, mean (SD)): 26.40 (21.35) | CK Cmax/D (ABCG2 rs17731799 TT, mean (SD)): 3.47 (2.62) | CK AUClast/D (CFTR rs213950 AG, mean (SD)): 26.46 (20.44) | CK Cmax/D (CFTR rs213950 AG, mean (SD)): 3.36 (2.54) | CK AUClast/D (CFTR rs213950 GG, mean (SD)): 31.13 (15.12) | CK Cmax/D (CFTR rs213950 GG, mean (SD)): 4.14 (1.85) | CK AUClast/D (CFTR rs213968 CC, mean (SD)): 30.36 (14.71) | CK Cmax/D (CFTR rs213968 CC, mean (SD)): 4.14 (1.90) | CK AUClast/D (CFTR rs213968 CT, mean (SD)): 27.70 (20.72) | CK Cmax/D (CFTR rs213968 CT, mean (SD)): 3.43 (2.53) | CK AUClast/D (CFTR rs213968 TT, mean (SD)): 28.15 (14.72) | CK Cmax/D (CFTR rs213968 TT, mean (SD)): 3.81 (1.64) | CK AUClast/D (CFTR rs213976 GG, mean (SD)): 27.63 (17.53) | CK Cmax/D (CFTR rs213976 GG, mean (SD)): 3.62 (1.91) | CK AUClast/D (CFTR rs213976 GT, mean (SD)): 28.13 (20.65) | CK Cmax/D (CFTR rs213976 GT, mean (SD)): 3.63 (2.58) | CK AUClast/D (CFTR rs213976 TT, mean (SD)): 29.55 (14.70) | CK Cmax/D (CFTR rs213976 TT, mean (SD)): 3.89 (1.85) | CK AUClast/D (CFTR rs1042077 GG, mean (SD)): 28.15 (14.72) | CK Cmax/D (CFTR rs1042077 GG, mean (SD)): 3.81 (1.64) | CK AUClast/D (CFTR rs1042077 GT, mean (SD)): 27.96 (21.11) | CK Cmax/D (CFTR rs1042077 GT, mean (SD)): 3.46 (2.58) | CK AUClast/D (CFTR rs1042077 TT, mean (SD)): 30.54 (15.14) | CK Cmax/D (CFTR rs1042077 TT, mean (SD)): 4.12 (1.95) | CK AUClast/D (CFTR rs2106155 AA, mean (SD)): 25.97 (16.89) | CK Cmax/D (CFTR rs2106155 AA, mean (SD)): 3.41 (1.86) | CK AUClast/D (CFTR rs2106155 CA, mean (SD)): 31.04 (21.72) | CK Cmax/D (CFTR rs2106155 CA, mean (SD)): 4.02 (2.69) | CK AUClast/D (CFTR rs2106155 CC, mean (SD)): 29.28 (14.69) | CK Cmax/D (CFTR rs2106155 CC, mean (SD)): 3.86 (1.85) | CK AUClast/D (CFTR rs2237726 CC, mean (SD)): 29.76 (14.41) | CK Cmax/D (CFTR rs2237726 CC, mean (SD)): 3.89 (1.81) | CK AUClast/D (CFTR rs2237726 CT, mean (SD)): 26.16 (19.95) | CK Cmax/D (CFTR rs2237726 CT, mean (SD)): 3.35 (2.25) | CK AUClast/D (CFTR rs2237726 TT, mean (SD)): 32.16 (19.24) | CK Cmax/D (CFTR rs2237726 TT, mean (SD)): 3.98 (2.20) | CK AUClast/D (CFTR rs4148711 AA, mean (SD)): 28.15 (14.72) | CK Cmax/D (CFTR rs4148711 AA, mean (SD)): 3.81 (1.64) | CK AUClast/D (CFTR rs4148711 AT, mean (SD)): 27.70 (20.72) | CK Cmax/D (CFTR rs4148711 AT, mean (SD)): 3.43 (2.53) | CK AUClast/D (CFTR rs4148711 TT, mean (SD)): 29.34 (14.49) | CK Cmax/D (CFTR rs4148711 TT, mean (SD)): 3.89 (1.63) | CK AUClast/D (NR1I2 rs1464602 AA, mean (SD)): 28.65 (21.81) | CK Cmax/D (NR1I2 rs1464602 AA, mean (SD)): 3.54 (2.35) | CK AUClast/D (NR1I2 rs1464602 AG, mean (SD)): 33.46 (13.69) | CK Cmax/D (NR1I2 rs1464602 AG, mean (SD)): 4.62 (2.09) | CK AUClast/D (NR1I2 rs1464602 GG, mean (SD)): 20.43 (9.71) | CK Cmax/D (NR1I2 rs1464602 GG, mean (SD)): 2.65 (1.27) | CK AUClast/D (NR1I2 rs1523127 AA, mean (SD)): 29.24 (18.87) | CK Cmax/D (NR1I2 rs1523127 AA, mean (SD)): 3.82 (2.36) | CK AUClast/D (NR1I2 rs1523127 CA, mean (SD)): 27.08 (14.85) | CK Cmax/D (NR1I2 rs1523127 CA, mean (SD)): 3.53 (1.71) | CK AUClast/D (NR1I2 rs1523127 CC, n = 1): 28.50 (−) ^2) | CK Cmax/D (NR1I2 rs1523127 CC, n = 1): 3.49 (−) ^2) | CK AUClast/D (NR1I2 rs2276707 CC, mean (SD)): 25.30 (13.16) | CK Cmax/D (NR1I2 rs2276707 CC, mean (SD)): 3.46 (1.86) | CK AUClast/D (NR1I2 rs2276707 CT, mean (SD)): 30.38 (20.00) | CK Cmax/D (NR1I2 rs2276707 CT, mean (SD)): 3.88 (2.41) | CK AUClast/D (NR1I2 rs2276707 TT, mean (SD)): 28.36 (15.79) | CK Cmax/D (NR1I2 rs2276707 TT, mean (SD)): 3.71 (1.90) | CK AUClast/D (NR1I2 rs2472682 AA, mean (SD)): 21.56 (9.07) | CK Cmax/D (NR1I2 rs2472682 AA, mean (SD)): 2.87 (1.20) | CK AUClast/D (NR1I2 rs2472682 CA, mean (SD)): 34.34 (20.92) | CK Cmax/D (NR1I2 rs2472682 CA, mean (SD)): 4.45 (2.60) | CK AUClast/D (NR1I2 rs2472682 CC, mean (SD)): 24.44 (13.14) | CK Cmax/D (NR1I2 rs2472682 CC, mean (SD)): 3.17 (1.39) | CK AUClast/D (NR1I2 rs6785049 AA, mean (SD)): 22.20 (13.19) | CK Cmax/D (NR1I2 rs6785049 AA, mean (SD)): 2.88 (1.46) | CK AUClast/D (NR1I2 rs6785049 AG, mean (SD)): 32.86 (19.88) | CK Cmax/D (NR1I2 rs6785049 AG, mean (SD)): 4.27 (2.46) | CK AUClast/D (NR1I2 rs6785049 GG, mean (SD)): 24.29 (12.99) | CK Cmax/D (NR1I2 rs6785049 GG, mean (SD)): 3.22 (1.69) | CK AUClast/D (NR1I2 rs7643645 AA, mean (SD)): 26.64 (13.51) | CK Cmax/D (NR1I2 rs7643645 AA, mean (SD)): 3.76 (2.21) | CK AUClast/D (NR1I2 rs7643645 AG, mean (SD)): 27.63 (13.83) | CK Cmax/D (NR1I2 rs7643645 AG, mean (SD)): 3.41 (1.51) | CK AUClast/D (NR1I2 rs7643645 GG, mean (SD)): 39.83 (34.46) | CK Cmax/D (NR1I2 rs7643645 GG, mean (SD)): 5.06 (3.69)
Structure (SMILES): CC(C)=CCC[C@](C)(O[C@@H]1O[C@H](CO)[C@@H](O)[C@H](O)[C@H]1O)[C@H]1CC[C@]2(C)[C@@H]1[C@H](O)C[C@@H]1[C@@]3(C)CC[C@H](O)C(C)(C)[C@@H]3CC[C@]12C [Ginsenoside compound K, 20-O-beta-D-glucopyranosyl-20(S)-protopanaxadiol]
